Measurements taken from ChEMBL document CHEMBL4732044, “Discovery of a promising agent IQZ23 for the treatment of obesity and related metabolic disorders” (Eur J Med Chem, 2020).
Each block holds one compound with its values, some of them ahead of it. The source made the active and inactive calls. The calls are words filed in the database; no cut-off is given here.

Key:
3T3-L1 [1] = test: Lipid lowering activity in mouse 3T3-L1 cells assessed as adipogenic cocktail-induced triglyceride levels at 1 uM after 3 to 6 days by GPO-POD assay relative to control; format: functional; details: time 3-6 day
Outline: (§1)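 3T3-L1 cells were differentiated (cocktail on days 0–3, insulin thereafter) with 1 µM compound present during defined windows (days 0–3, 3–6, 6–9, or 0–3/0–6/0–9). TG was measured at day 9 by GPO-POD after Triton X-100 lysis and sonication. TG was normalized to BCA protein and expressed as % of differentiated control.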

3T3-L1 [2] = test: Lipid lowering activity in mouse 3T3-L1 cells assessed as adipogenic cocktail-induced triglyceride levels at 1 uM after 6 to 9 days by GPO-POD assay relative to control; format: functional; details: time 6-9 day; outline: as §1
3T3-L1 [3] = test: Lipid lowering activity in mouse 3T3-L1 cells assessed as adipogenic cocktail-induced triglyceride levels at 1 uM up to 9 days by GPO-POD assay relative to control; format: functional, cell-based; details: time day <=9; outline: as §1
3T3-L1 [4] = test: Inhibition of mouse 3T3-L1 cells adipocyte differentiation assessed as reduction in adipogenic cocktail-induced PPARgamma protein expression at 0.3 to 1 uM after 24 hrs by Western blot analysis; format: functional, cell-based; details: dose 0.3-1 µM
Outline: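 3T3-L1 preadipocytes were exposed to adipogenic cocktail with compound (0.3 or 1 µM) and harvested on day 1. Lysates were resolved by SDS-PAGE, immunoblotted (primary antibody overnight at 4 °C, HRP secondary) and quantified by densitometry normalized to actin.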

3T3-L1 [5] = test: Inhibition of mouse 3T3-L1 cells adipocyte differentiation assessed as reduction in adipogenic cocktail-induced ACC protein expression at 0.3 to 1 uM after 6 days by Western blot analysis; format: functional, cell-based; details: dose 0.3-1 µM, time 6.0 day
Outline: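 3T3-L1 preadipocytes were differentiated with cocktail for 3 days, then insulin medium for 3 days, with compound (0.3 or 1 µM) present throughout. Cells were harvested on day 6 and proteins measured by Western blot, with densitometry normalized to actin.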

3T3-L1 [6] = test: Activation of AMPK pathway in adipogenic cocktail-induced mouse 3T3-L1 cells with SiRNA-induced AMPKalpha knock down assessed as decrease in PPARgamma protein expression at 1 uM after 24 hrs by Western blot analysis; format: cell-based
Outline: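 3T3-L1 cells at 80% density transfected with 50 nM AMPKα siRNA or negative control for 24 h. Once confluent, differentiated with adipogenic cocktail with or without compound. Protein by Western blot normalized to actin. TG measured by GPO-POD kit, normalized to BCA protein, expressed as % of control.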

C2C12 [7] = test: Activation of AMPK pathway in mouse C2C12 cells assessed as increase in glucose uptake at 0.3 to 1 uM after 6 hrs by 2-NBDG/Hoechst 33342 staining based Confocal microscopic method; format: cell-based; details: filed as activator, dose 0.3-1 µM
Outline: (§2)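 C2C12 myoblasts kept in DMEM with 10% FBS and 1% penicillin/streptomycin at 37 °C under 5% CO2.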

3T3-L1 [8] = test: Activation of AMPK pathway in mouse 3T3-L1 cells assessed as increase in PCG1alpha mRNA expression at 0.3 to 1 uM after 24 hrs by RT-qPCR analysis; format: cell-based; details: filed as activator, dose 0.3-1 µM
Mus musculus [9] = test: Antiobesity activity in high fat diet-induced obese C57BL/6J mouse model assessed as decrease in liver weight at 20 mg/kg, ip administered for every other days for 6 weeks; format: functional, organism-based
Mus musculus [10] = test: Anti-hyperglycemic activity in high fat diet-induced obese C57BL/6J mouse model assessed as decrease in blood glucose level at 20 mg/kg, ip; format: functional, organism-based; details: time hrs <=24, TDE = time-dependent effect
Outline: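 C57BL/6J mice fed HFC diet (60% fat, 1% cholesterol). Single i.p. injection of saline or compound at 20 mg/kg. Blood glucose measured with a glucose monitor at 0, 0.5, 1, 2, 4, 8, 12 and 24 h.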

[11] = Half life in Sprague-Dawley rat at 2 mg/kg, iv up to 24 hrs by LC-MS/MS analysis; format: ADME, organism-based; details: in vivo
Outline: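 Male SD rats (180–220 g, n = 3) received compound in ethanol/saline (5:95), either intravenously at 2 mg/kg or intragastrically at 5 mg/kg. Plasma was sampled at 0, 0.5, 1, 2, 4, 8, 12 and 24 h. Concentrations were measured by LC-MS/MS, and PK parameters were calculated from the concentration–time data.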

Mus musculus [12] = test: Antiobesity activity in high fat diet-induced obese C57BL/6J mouse model assessed as ALT level at 20 mg/kg, ip administered for every other days for 6 weeks by auto-analyzer method (reference value: 231.9 +/- 18.5 U/L); format: functional
Outline: (§3)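 Male C57BL/6J mice (7–8 weeks) fed HFC diet (60% fat, 1% cholesterol) for up to 14 weeks. From week 9, given 20 mg/kg i.p. every other day for 6 weeks in saline with 10% ethanol and 10% castor oil, or vehicle. Body weight and food intake recorded daily. At end, mice fasted 6 h, anesthetized, and blood collected into EDTA. Plasma chemistry run on an auto-analyzer; insulin by ultra-sensitive ELISA.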

Mus musculus [13] = test: Antiobesity activity in high fat diet-induced obese C57BL/6J mouse model assessed as blood urea nitrogen level at 20 mg/kg, ip administered for every other days for 6 weeks by auto-analyzer method (reference value: 14.6 +/- 1.4 mM); format: functional
Mus musculus [14] = test: Antiobesity activity in high fat diet-induced obese C57BL/6J mouse model assessed as creatinine level at 20 mg/kg, ip administered for every other days for 6 weeks by auto-analyzer method (reference value: 14.9 +/- […]); format: functional; outline: as §3
Mus musculus [15] = test: Antiobesity activity in high fat diet-induced obese C57BL/6J mouse model assessed as free fatty acid level at 20 mg/kg, ip administered for every other days for 6 weeks by auto-analyzer method (reference value: 1668.5 +/- 144.6 uM); format: functional; outline: as §3
Mus musculus [16] = test: Antiobesity activity in high fat diet-induced obese C57BL/6J mouse model assessed as TG level at 20 mg/kg, ip administered for every other days for 6 weeks by auto-analyzer method (reference value: 1.2 +/- 0.02 mM); format: functional; outline: as §3
Mus musculus [17] = test: Antiobesity activity in high fat diet-induced obese C57BL/6J mouse model assessed as insulin level at 20 mg/kg, ip administered for every other days for 6 weeks by ELISA (reference value: 3.5 +/- 0.6 ng/ml); format: functional; outline: as §3
C2C12 [18] = test: Activation of AMPK pathway in mouse C2C12 cells assessed as increase in glucose uptake at 1 uM after 6 hrs by 2-NBDG/Hoechst 33342 staining based Confocal microscopic method; format: cell-based; details: filed as activator; outline: as §2
3T3-L1 [19] = test: Activation of AMPK pathway in mouse 3T3-L1 cells assessed as increase in TFAM mRNA expression at 1 uM after 24 hrs by RT-qPCR analysis; format: cell-based; details: filed as activator
3T3-L1 [20] = test: Activation of AMPK pathway in mouse 3T3-L1 cells assessed as increase in CPT-1beta mRNA expression at 1 uM after 24 hrs by RT-qPCR analysis; format: cell-based; details: filed as activator
[21] = Half life in Sprague-Dawley rat at 2 mg/kg, iv up to 24 hrs by LC-MS/MS analysis; details: in vivo
[22] = AUC(0 to t) in Sprague-Dawley rat at 2 mg/kg, iv up to 24 hrs by LC-MS/MS analysis; details: in vivo

SMILES: COc1ccc2[nH]c(-c3nc(NCCCCN4CCCC4)c4ccccc4n3)c(C=O)c2c1
Activity (3T3-L1 [1]): 61.8%
Activity (3T3-L1 [2]): 35.3%
Activity (3T3-L1 [3]): Active
inhibition (3T3-L1 [4]): Active
inhibition (3T3-L1 [5]): Active
Activity (3T3-L1 [6]): inactive
Activity (C2C12 [7]): Active
Activity (3T3-L1 [8]): Active
Activity (Mus musculus [9]): Active
Activity (Mus musculus [10]): Tde
half-life [11]: 4.4 h
Activity (Mus musculus [12]): 52 U/L
Activity (Mus musculus [13]): 11.5 mM
Activity (Mus musculus [14]): 14.5 µM
Activity (Mus musculus [15]): 694.4 µM
Activity (Mus musculus [16]): 0.92 mM
Activity (Mus musculus [17]): 2.2 ng/mL

half-life [21]: 3.14 h
AUC(0-t) at 24 h [22]: 635 ng·h/mL
SMILES: CN(C)CCCNc1nc(-c2[nH]c3ccccc3c2C=O)nc2ccccc12
Activity (C2C12 [18]): Active
Activity (3T3-L1 [19]): Active
Activity (3T3-L1 [20]): Active
